Screens (PubChem BioAssay)
T cruzi repl – blocks replication of Trypanosoma cruzi | T. cruzi beta-gal in NIH3T3, luminescence, 90 h | inhibition, % (no concentration beside the values) | hit rate 1.4% among 300,000 | AID 1885;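 active means mean inhibition across valid replicates above about 55%, limit read from the data; inconclusive means mean below that limit but half or more replicates reach it; inactive means mean below it, under half of replicates reach it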;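 further: signal also drops with host cell toxicity which is not excluded here; 0% = plate median of DMSO wells and 100% = zero luminescence signal; higher percent means less beta-gal luminescence so fewer parasites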
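Assay system: NIH/3T3 fibroblasts plus reporter T. cruzi. Amount: NIH/3T3 cells, 5,000 per well. Buffer or medium: DMEM, 2% fetal bovine serum. Doses: compound pinned at 50 nL/well, DMSO. Schedule: ≥90 h infection period, 3 h prior cell attachment. Signal: luminescent β-galactosidase signal after 60 min lysis. Read-out: parasite load inhibition, %.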
MPTP block – inhibitors of mitochondrial permeability transition pore; isolated mouse mitochondria, Ca2+ swelling absorbance, 30 min; inhibition, % at 10 µM; hit rate 1.4% among 360,000;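 active means inhibition of 50% or more, scaled per plate between neutral and stimulator controls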;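 further: 0% = DMSO wells given calcium and 100% = 1 mM EGTA wells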
Hep lipid drop – modulators of hepatic lipid droplet formation; AML12 mouse hepatocytes, oleate lipid droplets, BODIPY imaging; inhibition, % at 6.5 µM; hit rate 0.4% among 240,000;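 active means lipid droplet intensity inhibited by at least 50%, with more than 500 cells counted; inconclusive means wells with under 300 cells, treated as cytotoxic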
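material = mouse AML12 hepatocyte cell line, fixed after treatment | also added = 100 µM oleic acid challenge | doses = compound at 6.5 µM only | schedule = overnight exposure | technique = Image-based BODIPY and DAPI two-channel analysis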
Lmaj promast – inhibitors of Leishmania major promastigote growth. hit rate 9% among 200,000. Leishmania major promastigotes, resazurin fluorescence viability. inhibition, % at 10 µM. AID 1063; in the data active means inhibition above about 50%;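 further: promastigotes grown with compound for 44 hours at 28 °C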
DTT redox prof – compounds producing H2O2 with reducing agent – biochemical, NIH compound library profiling, artefact control for MLSCN library redox annotation, primary screen; DTT-dependent redox cycling H2O2, phenol red/HRP absorbance; 100% = 100 µM peroxide control, 0% = buffer; AID 878; hit rate 0.03% among 200,000; activation, % at 10 µM;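 active means activation of at least 50% relative to the plate's high and low controls in the primary single-dose screen; inactive means activation below 50%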;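 further: compound incubated with DTT at 0.8 mM final as the reducing agent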
* marks the source's active call; other numbers are inactive results; u = inconclusive; x = no result given. This excerpt belongs to a sample that is enriched for hits.

SMILES	T cruzi repl	MPTP block	Hep lipid drop	Lmaj promast	DTT redox prof
CN(C(=O)COC(=O)CNC(=O)c1ccc(C(C)(C)C)cc1)c1c(N)n(Cc2ccccc2)c(=O)[nH]c1=O	-18.0	-2.7	x	x	x
Cc1nc(-c2ccc(NC(=O)c3ccco3)cc2)cs1	-10.6	-0.5	x	x	x
Cc1ccc(Nc2ccc(C(=O)NC3CCCCC3)cn2)cc1	5.8	1.4	4.0	x	x
COc1ccccc1NS(=O)(=O)c1ccc(C)c(NC(=O)c2ccc(S(=O)(=O)N3CCCCCC3)cc2)c1	36.6	16.2	-31.7	96.9*	-0.7
Cc1csc(NC(=O)/C=C/c2ccco2)n1	18.3	-0.3	-7.9	1.3	0.5
COc1ccc(CCNC(=O)/C=C/c2ccco2)cc1OC	-27.9	1.5	x	x	x
CCOC(=O)/C(C)=N/Nc1nc(-c2ccc(NC(C)=O)cc2)cs1	0.8	0.9	-7.7	x	x
C[C@@H](NC(=O)[C@@H]1Cc2ccccc2CN1C(=O)OC(C)(C)C)C(=O)NCc1ccco1	9.3	-0.4	9.8	x	x
CC1CC(C)(C)Nc2ccc(OC(=O)c3ccco3)cc21 (stereo unspecified)	10.7	3.7	x	98.4*	3.1
CN(C)CCn1cnc2c(c1=N)C(c1ccccc1)c1ccc3ccccc3c1O2 (stereo unspecified)	35.7	-0.4	-17.8	x	x
c1cc(N2CCCC2)ccc1C(c1nnnn1C1CCCCC1)N1CCOCC1 (stereo unspecified)	19.9	-0.5	x	88.4*	0.6
CC(O)CNCCOc1ccccc1OCc1ccccc1 (stereo unspecified)	-9.8	21.2	7.3	87.9*	-2.4
COC(=O)c1cc(C(=O)N2CCN(c3cccc(Cl)c3)CC2)cc([N+](=O)[O-])c1	10.3	-1.2	u	50.2*	-2.0
CCOc1cccc2sc(=NC(=O)CCS(=O)(=O)c3ccccc3)n(CC)c12	1.8	-1.1	-7.4	x	x
O=C(Nc1cc(-c2nc3ccccc3s2)ccc1Cl)c1ccc2c(c1)OCO2	-14.6	1.6	x	2.2	-2.9
COc1cc(C2Nc3cc(C)c(C)cc3NC3=C2C(=O)CC(C)(C)C3)ccc1OC(C)=O (stereo unspecified)	2.9	0.5	0.4	x	x
CN(CC(=O)Nc1ccc(F)c(F)c1F)c1cnccn1	63.7*	x	x	10.4	1.4
O=C(c1cc2ccccc2oc1=O)N1CCN(Cc2ccc3c(c2)OCO3)CC1	-5.7	-0.1	10.1	9.8	-0.6
COc1ccccc1N1CCN(CCN2C(=O)C3CCCCN3C2=O)CC1 (stereo unspecified)	-0.3	-1.5	12.5	x	x
O=C(c1cc(-c2cccnc2)nc2ccc(Br)cc12)N1CCN(c2ncccn2)CC1	21.6	-1.1	x	9.3	-2.4
COCC(Cc1ccccc1)NC(=O)Cn1cc(C)c(=O)[nH]c1=O (stereo unspecified)	x	1.6	x	x	x
Fc1ccc(CNc2nc(-c3ccccc3)nc3ccccc23)cc1	57.2*	2.3	-0.2	69.2*	-0.1
COc1ccc2nc(NC(=O)CSc3nnnn3C3CCCCC3)sc2c1	13.5	3.1	5.1	4.0	2.3
COc1ccc(C(=O)CSc2nnc(-c3cc4ccccc4cc3O)n2Cc2ccco2)cc1	4.8	2.0	x	68.8*	2.0
CCC(Sc1nc2ncccc2[nH]1)C(=O)N1CCOCC1 (stereo unspecified)	-8.9	-1.4	2.0	x	x
SMILES	T cruzi repl	MPTP block	Hep lipid drop	Lmaj promast	DTT redox prof
Cc1ccn(C(=O)c2ccc(NC(=O)C3CC3)cc2)n1	-6.2	0.1	10.0	-6.0	0.3
O=C1c2cccc(OCC(=O)N3N=C(c4cccs4)CC3c3ccc(F)cc3)c2CCN1Cc1cccnc1 (stereo unspecified)	44.8	0.3	-7.9	85.1*	-0.2
CC1CCC(NC(=O)CCN2C(=O)C3C4C=CC(C4)C3C2=O)CC1 (stereo unspecified)	-28.5	1.5	20.4	x	x
COc1ccc2nc(NC(=O)CNS(=O)(=O)c3cccs3)sc2c1	-2.4	0.8	13.9	89.0*	0.3
CCOc1ccccc1NC(=O)C1CCN(S(=O)(=O)c2c(C)noc2C)CC1	2.5	-0.3	11.6	97.5*	0.0
Cc1ccc(-n2c(SCC(=O)c3c(N)n(C)c(=O)n(C)c3=O)nc3sc4c(c3c2=O)CCCC4)c(C)c1	68.0*	0.4	2.4	46.7	-0.3
Cc1ccc(C(c2nnnn2CC2CCCO2)N2CCN(Cc3ccccc3)CC2)cc1 (stereo unspecified)	23.4	-1.9	3.7	22.3	0.4
CCN(CC)CCNCc1ccc(-c2ccc(Cl)cc2)o1	30.6	1.4	x	90.8*	-1.3
O=C1C(Cc2ccc3[nH]ccc3c2)NC(=S)N1c1ccccc1 (stereo unspecified)	-7.1	1.1	-24.5	x	x
CCn1cc(C(=O)OCC(=O)OC2CC(C)CCC2C(C)C)c(=O)c2ccc(C)nc21 (stereo unspecified)	2.1	4.4	-0.6	79.4*	14.2
COc1ccccc1N1CCN(C(=O)c2ccc(N(C)S(=O)(=O)c3ccccc3)cc2)CC1	20.0	-3.1	-1.4	x	x
CCCN(CCC)c1nc(N)nc(-c2cc(Cl)ccc2OC)n1	21.6	-1.9	-13.1	58.2*	-0.2
Cc1ccc(SCC(=O)OCC(=O)NCCc2ccccc2)cc1C	x	-0.6	x	x	x
CCOc1cc(S(=O)(=O)NCCN2CCOCC2)c(C)cc1C	10.2	0.0	-0.2	1.4	2.8
Cc1nn(-c2ccccc2)c(N2CCCC2)c1/C=N/NC(=O)c1cccc(S(=O)(=O)Nc2ccc(Cl)cc2)c1	19.6	19.9	4.7	52.4*	0.4
CCc1nc2ccc(C(=O)NCCOc3ccc(OC)cc3)cn2c1N(C)Cc1nccn1C	x	-1.5	x	x	x
O=S1(=O)Nc2c(ccc3cccnc23)-c2ccccc21	72.0*	-4.4	x	99.4*	0.6
Cc1ccc(NC(=O)c2ccco2)c(NC(=O)c2cccs2)c1	-4.7	-0.1	12.0	72.3*	0.6
CCCN1C(=O)/C(=C\c2nc3ccccc3c(=O)[nH]2)c2ccccc21	x	-1.3	7.2	100.5*	-1.7
C=CCn1c(O)c(N=NC(=S)Nc2ccc(OC)c(Cl)c2)c2ccccc21	57.1*	0.0	6.5	97.5*	0.2
CNC(=S)NC1(C)CCS(=O)(=O)C1 (stereo unspecified)	-8.9	-0.6	9.6	x	x
Cc1cc(N/N=C/c2ccccc2)nc(NCc2ccccc2)n1	34.9	11.9	-17.5	87.7*	0.6
Cc1ccc(S(=O)(=O)NCc2ccc(/C=C(/C#N)C(=O)NCc3ccccc3)o2)cc1	-5.6	-0.4	-11.4	70.4*	-0.1
O=C(/C=C/c1ccc(O)cc1)c1ccc(NC2=C(N3CCCCC3)C(=O)c3ccccc3C2=O)cc1	16.6	7.5	x	98.8*	-7.4
CCCc1cc(=O)oc2cc(C)cc(OC(C)C(=O)NCCCn3ccnc3)c12 (stereo unspecified)	8.7	-0.4	-0.4	x	x
Cc1ccc(Nc2nc(-c3sc(NC(=O)c4ccco4)nc3C)cs2)cc1	-0.1	0.4	7.8	60.6*	-2.2
O=C(CSc1nc2ccccc2o1)N1c2ccccc2Sc2ccc(C(F)(F)F)cc21	50.1	5.2	-56.8	79.7*	0.2
CN1CCN(CCCN2c3ccccc3Sc3ccc(S(=O)(=O)N(C)C)cc32)CC1	x	1.1	x	x	x
COC(=O)c1ccc2c(=O)[nH]c(COC(=O)c3c(-c4ccccc4)noc3C)nc2c1	4.5	-1.1	x	x	x
CSCCC(NC(=O)c1ccc([N+](=O)[O-])cc1Cl)C(=O)OCC(=O)C12CC3CC(CC(C3)C1)C2 (stereo unspecified)	3.6	6.0	-0.9	99.4*	0.5
